Published values pooled from the literature.
Lines come from different studies, so protocols differ. Converted amounts (≈) assume the structure as drawn.

`CC1(F)CN(C(=O)Cn2c(=O)c(C(=O)NCc3ccc(Cl)cc3)cc3nc(N4CCNC4=O)cnc32)C1` has a thermodynamic solubility of under 1.56 µM (aqueous buffer; 24 h, pH 7.4, 37 °C).
For `Cc1c(C(=O)O)ccc2c3n(nc12)[C@@H]1[C@H](C3)N(CC2CC2)[C@@]2(C(=O)Nc3cc(Cl)ccc32)[C@H]1c1cccc(Cl)c1F`, the bioavailability was 109% (male dog, plasma; oral, 2 mg/kg).
`CCCCC(CC)CNC(=N)NC(=N)NCCCCCCNC(=N)NC(=N)NCC(CC)CCCC` (centres unmarked) has a Papp A→B of under 0.07 ×10⁻⁶ cm/s (Caco-2; 5 µM, 2 h).
For `CCn1cc(Cl)c2c(Cc3ccc(N4CCCCC4)nc3)n(C)nc2c1=O`, the kinetic solubility was 40 to 80 µM (≈ 15.4 to 30.9 µg/mL) (nephelometry; aqueous buffer; 30 min, pH 6.5).
`Cn1cncc1[C@@](N)(c1ccc(Cl)cc1)c1ccc2c(c1)c(-c1cccc(Cl)c1)cc(=O)n2C` has a solubility of 14.1 µg/mL (≈ 28.8 µM) (FaSSIF; pH 6.5, 37 °C).
`CC(C)NCC(O)COc1cccc2ccccc12` (centres unmarked) has a Papp A→B of 18.4 ×10⁻⁶ cm/s (Caco-2; 5 µM, 2 h).
With `CC(C)C[C@H](NC(=O)[C@@H]1COCCCCCC(=O)NCC(=O)N2CCC[C@H]2C(=O)N1)C(=O)[C@@]1(C)CO1` the Papp B→A was 7.25 ×10⁻⁶ cm/s (Caco-2; 10 µM, 2 h, pH 7.4).
`Cn1nc2c(=O)n(C3CC3)nc(C3CC3)c2c1Cc1ccc(C(F)(F)F)c(F)c1` has a kinetic solubility of 6.3 to 12.5 µM (≈ 2.56 to 5.08 µg/mL) (nephelometry; aqueous buffer; 30 min, pH 6.5).
`CN1CCN(c2cnc3c(cc(C(=O)NCc4ccc(Cl)cc4)c(=O)n3CC(=O)N3CC(C)(F)C3)n2)C1=O` gave a thermodynamic solubility of under 1.56 µM (aqueous buffer; 24 h, pH 7.4, 37 °C).
`Cn1nc2c(=O)n(C3CC3)ncc2c1[C@](O)(c1ccc(C(F)(F)F)c(Cl)c1)C(F)(F)F` has a kinetic solubility of 5 to 10 µM (≈ 2.33 to 4.67 µg/mL) (nephelometry; aqueous buffer; 30 min, pH 6.5).
The thermodynamic solubility of `C[C@H]1COC2=C1C(=O)C(=O)c1c2ccc2c1CCCC2(C)C` is reported as 15.8 µg/mL (PBS; 24 h, pH 4, 25 °C).
`CC[C@@](O)(c1ccc(C(F)(F)F)c(C#N)c1)c1c2ccn(C3CC3)c(=O)c2nn1C` has a kinetic solubility of 20 to 40 µM (≈ 8.33 to 16.7 µg/mL) (nephelometry; aqueous buffer; 30 min, pH 6.5).
`CO[C@]1(C(=O)N[C@@H](C)c2ccc(-n3cc(F)cn3)nc2)CC[C@H](c2nc(C)cc(Nc3cc(C)[nH]n3)n2)CC1` gave a pKa of 6.71.
With `Cn1cncc1[C@@](N)(c1ccc(Cl)cc1)c1ccc2c(c1)c(-c1cccc(Cl)c1)cc(=O)n2C` the bioavailability was 65% (beagle dog, plasma; oral, 10 mg/kg, single dose).
